The values that follow come from ChEMBL document CHEMBL1152480, “Synthesis of novel carbazole based macrocyclic amides as potential antimicrobial agents” (2009).

SMILES strings stand for the structures. ≈ marks a conversion by molar mass, not a printed value.

By MIC is commonly meant the lowest concentration found to suppress growth. A low value points to inhibition by little substance.

The subject of one experiment is Curvularia lunata. The experiment in a line: Antifungal activity against Curvularia lunata after 3 days by well diffusion assay. It counts as functional.
Details: not given
Put shortly: (§1)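 Fungi maintained on potato dextrose agar (potato 200 g/l, dextrose 20 g/l; pH 6.5) at room temperature (28 ± 2 °C). Well diffusion assay against DMSO control; MIC read as lowest concentration causing prominent inhibition of fungal growth after 3 days incubation at 37 °C.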
(Agar diffusion results depend on both activity and mobility in agar.)
As to `CCn1c2ccc3cc2c2cc(ccc21)CSc1ccccc1NC(=O)c1ccccc1-c1ccccc1C(=O)Nc1ccccc1SC3`, the Activity entry was “Dose-dependent effect”.

As for `CCn1c2ccc3cc2c2cc(ccc21)CSc1ccccc1NC(=O)COc1cccc(c1)OCC(=O)Nc1ccccc1SC3`, the Activity entry was “Dose-dependent effect”.

As to `CCn1c2ccc3cc2c2cc(ccc21)CSc1ccccc1NC(=O)c1cccc(c1)C(=O)Nc1ccccc1SC3`, the Activity result is “Dose-dependent effect”.

`CCn1c2ccc3cc2c2cc(ccc21)CSc1ccccc1NC(=O)c1ccc(cc1)OCc1ccccc1COc1ccc(cc1)C(=O)Nc1ccccc1SC3`: the Activity result is “Dose-dependent effect”.

Still in this experiment, the particulars now being: 72 h.
In the case of `CCn1c2ccc3cc2c2cc(ccc21)CSc1ccccc1NC(=O)c1ccccc1-c1ccccc1C(=O)Nc1ccccc1SC3`, the MIC turned out to be 20 µg/mL (≈ 29.6 µM).

In turn, `CCn1c2ccc3cc2c2cc(ccc21)CSc1ccccc1NC(=O)COc1cccc(c1)OCC(=O)Nc1ccccc1SC3` gave an MIC of 35 µg/mL (≈ 53 µM).

`CCn1c2ccc3cc2c2cc(ccc21)CSc1ccccc1NC(=O)c1cccc(c1)C(=O)Nc1ccccc1SC3`: the MIC came out at 20 µg/mL (≈ 33.3 µM).

`CCn1c2ccc3cc2c2cc(ccc21)CSc1ccccc1NC(=O)c1ccc(cc1)OCc1ccccc1COc1ccc(cc1)C(=O)Nc1ccccc1SC3`: 20 µg/mL (≈ 24.6 µM) was the least that counted as inhibitory (MIC).

The test system of another experiment is Staphylococcus aureus. The experiment in a line: Antibacterial activity against Staphylococcus aureus after 24 hrs by well diffusion assay. It counts as functional.
Details: not given
Put shortly:
(§2)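 Bacteria kept on nutrient agar (beef extract, yeast extract, peptone, NaCl; pH 7.2) at room temperature (28 ± 2 °C). Compounds tested by well diffusion against DMSO control, tetracycline reference. MIC taken as lowest concentration giving prominent inhibition of bacterial growth after 24 h at 37 °C.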
With `CCn1c2ccc3cc2c2cc(ccc21)CSc1ccccc1NC(=O)c1ccccc1-c1ccccc1C(=O)Nc1ccccc1SC3`, the Activity result is “Dose-dependent effect” and 70 µg/mL (≈ 104 µM) was the least that counted as inhibitory (MIC).

`CCn1c2ccc3cc2c2cc(ccc21)CSc1ccccc1NC(=O)COc1cccc(c1)OCC(=O)Nc1ccccc1SC3`: the Activity entry is “Dose-dependent effect” and the MIC was found to be 40 µg/mL (≈ 60.6 µM).

Take `CCn1c2ccc3cc2c2cc(ccc21)CSc1ccccc1NC(=O)c1cccc(c1)C(=O)Nc1ccccc1SC3`: the Activity result is “Dose-dependent effect” and the MIC came out at 20 µg/mL (≈ 33.3 µM).

Turning to `CCn1c2ccc3cc2c2cc(ccc21)CSc1ccccc1NC(=O)c1ccc(cc1)OCc1ccccc1COc1ccc(cc1)C(=O)Nc1ccccc1SC3`, the Activity entry is “Dose-dependent effect” and the MIC came to 30 µg/mL (≈ 36.9 µM).

For another experiment, the system named is Proteus vulgaris. The experiment in a line: Antibacterial activity against Proteus vulgaris after 24 hrs by well diffusion assay. It counts as functional.
Details: not given
Put shortly: as §2
For the compound `CCn1c2ccc3cc2c2cc(ccc21)CSc1ccccc1NC(=O)c1ccccc1-c1ccccc1C(=O)Nc1ccccc1SC3`, the Activity result was “Dose-dependent effect” and the MIC came out at 40 µg/mL (≈ 59.2 µM).

On to `CCn1c2ccc3cc2c2cc(ccc21)CSc1ccccc1NC(=O)COc1cccc(c1)OCC(=O)Nc1ccccc1SC3`, for which the Activity result was “Dose-dependent effect” and 60 µg/mL (≈ 90.9 µM) was the least that counted as inhibitory (MIC).

For the compound `CCn1c2ccc3cc2c2cc(ccc21)CSc1ccccc1NC(=O)c1cccc(c1)C(=O)Nc1ccccc1SC3`, the Activity result was “Dose-dependent effect” and the MIC stood at 60 µg/mL (≈ 100 µM).

Take `CCn1c2ccc3cc2c2cc(ccc21)CSc1ccccc1NC(=O)c1ccc(cc1)OCc1ccccc1COc1ccc(cc1)C(=O)Nc1ccccc1SC3`: the Activity result is “Dose-dependent effect” and the MIC stood at 40 µg/mL (≈ 49.3 µM).

A further experiment has as its system Alternaria alternata. Put plainly: Antifungal activity against Alternaria alternata after 3 days by well diffusion assay. It counts as functional.
Details: not given
Put shortly:
as §1
As for `CCn1c2ccc3cc2c2cc(ccc21)CSc1ccccc1NC(=O)c1ccccc1-c1ccccc1C(=O)Nc1ccccc1SC3`, the Activity result was “Dose-dependent effect”.

Turning to `CCn1c2ccc3cc2c2cc(ccc21)CSc1ccccc1NC(=O)COc1cccc(c1)OCC(=O)Nc1ccccc1SC3`, the Activity entry is “Dose-dependent effect”.

With `CCn1c2ccc3cc2c2cc(ccc21)CSc1ccccc1NC(=O)c1cccc(c1)C(=O)Nc1ccccc1SC3`, the Activity entry was “Dose-dependent effect”.

As to `CCn1c2ccc3cc2c2cc(ccc21)CSc1ccccc1NC(=O)c1ccc(cc1)OCc1ccccc1COc1ccc(cc1)C(=O)Nc1ccccc1SC3`, the Activity entry is “Dose-dependent effect”.

The experiment is the same for the next values; noted with them: 72 h.
For the compound `CCn1c2ccc3cc2c2cc(ccc21)CSc1ccccc1NC(=O)c1ccccc1-c1ccccc1C(=O)Nc1ccccc1SC3`, 25 µg/mL (≈ 37 µM) was the least that counted as inhibitory (MIC).

In the case of `CCn1c2ccc3cc2c2cc(ccc21)CSc1ccccc1NC(=O)COc1cccc(c1)OCC(=O)Nc1ccccc1SC3`, the MIC is 25 µg/mL (≈ 37.9 µM).

The compound `CCn1c2ccc3cc2c2cc(ccc21)CSc1ccccc1NC(=O)c1cccc(c1)C(=O)Nc1ccccc1SC3` gave an MIC of 15 µg/mL (≈ 25 µM). Against the preceding compound, the MIC is about 1.7-fold lower.

On to `CCn1c2ccc3cc2c2cc(ccc21)CSc1ccccc1NC(=O)c1ccc(cc1)OCc1ccccc1COc1ccc(cc1)C(=O)Nc1ccccc1SC3`, for which 15 µg/mL (≈ 18.5 µM) was the least that counted as inhibitory (MIC).

The next experiment concerns Proteus mirabilis. Put plainly: Antibacterial activity against Proteus mirabilis after 24 hrs by well diffusion assay. It counts as functional.
Details: not given
In a few lines: as §2
Take `CCn1c2ccc3cc2c2cc(ccc21)CSc1ccccc1NC(=O)c1ccccc1-c1ccccc1C(=O)Nc1ccccc1SC3`: the Activity result is “Dose-dependent effect” and 40 µg/mL (≈ 59.2 µM) was the least that counted as inhibitory (MIC).

In the case of `CCn1c2ccc3cc2c2cc(ccc21)CSc1ccccc1NC(=O)COc1cccc(c1)OCC(=O)Nc1ccccc1SC3`, the Activity entry was “Dose-dependent effect” and it took 20 µg/mL (≈ 30.3 µM) to inhibit growth (MIC).

In the case of `CCn1c2ccc3cc2c2cc(ccc21)CSc1ccccc1NC(=O)c1cccc(c1)C(=O)Nc1ccccc1SC3`, the Activity result was “Dose-dependent effect” and the MIC was 50 µg/mL (≈ 83.4 µM).

For `CCn1c2ccc3cc2c2cc(ccc21)CSc1ccccc1NC(=O)c1ccc(cc1)OCc1ccccc1COc1ccc(cc1)C(=O)Nc1ccccc1SC3`, the Activity result was “Dose-dependent effect” and the MIC stood at 10 µg/mL (≈ 12.3 µM).

The test system of a further experiment is Macrophomina phaseolina. The experiment in a line: Antifungal activity against Macrophomina phaseolina after 3 days by well diffusion assay. It counts as functional.
Details: not given
In a few lines:
as §1
For `CCn1c2ccc3cc2c2cc(ccc21)CSc1ccccc1NC(=O)c1ccccc1-c1ccccc1C(=O)Nc1ccccc1SC3`, the Activity result was “Dose-dependent effect”.

Turning to `CCn1c2ccc3cc2c2cc(ccc21)CSc1ccccc1NC(=O)COc1cccc(c1)OCC(=O)Nc1ccccc1SC3`, the Activity entry is “Dose-dependent effect”.

For `CCn1c2ccc3cc2c2cc(ccc21)CSc1ccccc1NC(=O)c1cccc(c1)C(=O)Nc1ccccc1SC3`, the Activity entry is “Dose-dependent effect”.

As for `CCn1c2ccc3cc2c2cc(ccc21)CSc1ccccc1NC(=O)c1ccc(cc1)OCc1ccccc1COc1ccc(cc1)C(=O)Nc1ccccc1SC3`, the Activity entry was “Dose-dependent effect”.

Still in this experiment, the particulars now being: 72 h.
On to `CCn1c2ccc3cc2c2cc(ccc21)CSc1ccccc1NC(=O)c1ccccc1-c1ccccc1C(=O)Nc1ccccc1SC3`, for which the MIC amounted to 15 µg/mL (≈ 22.2 µM).

For `CCn1c2ccc3cc2c2cc(ccc21)CSc1ccccc1NC(=O)COc1cccc(c1)OCC(=O)Nc1ccccc1SC3`, 45 µg/mL (≈ 68.2 µM) was the least that counted as inhibitory (MIC).

In turn, `CCn1c2ccc3cc2c2cc(ccc21)CSc1ccccc1NC(=O)c1cccc(c1)C(=O)Nc1ccccc1SC3` gave an MIC of 30 µg/mL (≈ 50 µM).

`CCn1c2ccc3cc2c2cc(ccc21)CSc1ccccc1NC(=O)c1ccc(cc1)OCc1ccccc1COc1ccc(cc1)C(=O)Nc1ccccc1SC3` gave a minimum inhibitory concentration (MIC) of 50 µg/mL (≈ 61.6 µM).

For another experiment, the system named is Rhizoctonia solani. Put plainly: Antifungal activity against Rhizoctonia solani after 3 days by well diffusion assay. It counts as functional.
Details: not given
In a few lines:
as §1
For the compound `CCn1c2ccc3cc2c2cc(ccc21)CSc1ccccc1NC(=O)c1ccccc1-c1ccccc1C(=O)Nc1ccccc1SC3`, the Activity result is “Dose-dependent effect”.

As for `CCn1c2ccc3cc2c2cc(ccc21)CSc1ccccc1NC(=O)COc1cccc(c1)OCC(=O)Nc1ccccc1SC3`, the Activity result was “Dose-dependent effect”.

In the case of `CCn1c2ccc3cc2c2cc(ccc21)CSc1ccccc1NC(=O)c1cccc(c1)C(=O)Nc1ccccc1SC3`, the Activity result was “Dose-dependent effect”.

Take `CCn1c2ccc3cc2c2cc(ccc21)CSc1ccccc1NC(=O)c1ccc(cc1)OCc1ccccc1COc1ccc(cc1)C(=O)Nc1ccccc1SC3`: the Activity result is “Dose-dependent effect”.

Staying with this experiment, now noted: 72 h.
Compound `CCn1c2ccc3cc2c2cc(ccc21)CSc1ccccc1NC(=O)c1ccccc1-c1ccccc1C(=O)Nc1ccccc1SC3` returned an MIC of 20 µg/mL (≈ 29.6 µM).

Consider `CCn1c2ccc3cc2c2cc(ccc21)CSc1ccccc1NC(=O)COc1cccc(c1)OCC(=O)Nc1ccccc1SC3`, for which the MIC turned out to be 50 µg/mL (≈ 75.8 µM).

Compound `CCn1c2ccc3cc2c2cc(ccc21)CSc1ccccc1NC(=O)c1cccc(c1)C(=O)Nc1ccccc1SC3` came in with a minimum inhibitory concentration (MIC) of 30 µg/mL (≈ 50 µM). This MIC lies about 1.7-fold lower than the previous one.

`CCn1c2ccc3cc2c2cc(ccc21)CSc1ccccc1NC(=O)c1ccc(cc1)OCc1ccccc1COc1ccc(cc1)C(=O)Nc1ccccc1SC3` returned an MIC of 40 µg/mL (≈ 49.3 µM).

Another experiment concerns Salmonella enterica subsp. enterica. Put plainly: Antibacterial activity against Salmonella typhi after 24 hrs by well diffusion assay. It counts as functional, Salmonella enterica subsp. enterica serovar Typhi.
Details: not given
Put shortly: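 S. typhi kept on nutrient agar (beef extract, yeast extract, peptone, NaCl, agar; pH 7.2) at 28 ± 2 °C. Agar well diffusion with DMSO as control and tetracycline as reference. MIC taken as the lowest concentration giving prominent inhibition of bacterial growth after 24 h at 37 °C.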
Regarding `CCn1c2ccc3cc2c2cc(ccc21)CSc1ccccc1NC(=O)c1ccccc1-c1ccccc1C(=O)Nc1ccccc1SC3`, the lowest concentration to inhibit growth (MIC) was 60 µg/mL (≈ 88.8 µM).

`CCn1c2ccc3cc2c2cc(ccc21)CSc1ccccc1NC(=O)COc1cccc(c1)OCC(=O)Nc1ccccc1SC3`: it took 30 µg/mL (≈ 45.5 µM) to inhibit growth (MIC). This MIC lies about 2-fold lower than the previous one.

In turn, `CCn1c2ccc3cc2c2cc(ccc21)CSc1ccccc1NC(=O)c1cccc(c1)C(=O)Nc1ccccc1SC3` showed a minimum inhibitory concentration (MIC) of 50 µg/mL (≈ 83.4 µM).

`CCn1c2ccc3cc2c2cc(ccc21)CSc1ccccc1NC(=O)c1ccc(cc1)OCc1ccccc1COc1ccc(cc1)C(=O)Nc1ccccc1SC3` came in with an MIC of 20 µg/mL (≈ 24.6 µM).

The same experiment, now with this note: Salmonella enterica subsp. enterica serovar Typhi.
`CCn1c2ccc3cc2c2cc(ccc21)CSc1ccccc1NC(=O)c1ccccc1-c1ccccc1C(=O)Nc1ccccc1SC3`: the Activity entry is “Dose-dependent effect”.

Consider `CCn1c2ccc3cc2c2cc(ccc21)CSc1ccccc1NC(=O)COc1cccc(c1)OCC(=O)Nc1ccccc1SC3`, for which the Activity entry is “Dose-dependent effect”.

`CCn1c2ccc3cc2c2cc(ccc21)CSc1ccccc1NC(=O)c1cccc(c1)C(=O)Nc1ccccc1SC3`: the Activity result was “Dose-dependent effect”.

Regarding `CCn1c2ccc3cc2c2cc(ccc21)CSc1ccccc1NC(=O)c1ccc(cc1)OCc1ccccc1COc1ccc(cc1)C(=O)Nc1ccccc1SC3`, the Activity result was “Dose-dependent effect”.
